Converted amounts (≈) assume the structure as drawn.
How the values were obtained:
[1] = Inhibition of cytosolic phospholipase A2alpha by GLU micelle assay
[2] = Lipophilicity, log D at pH 7.4; type: physicochemical; settings: buffer
[3] = Aqueous solubility after 18 hrs at pH 7.4; type: physicochemical
Summary of the method: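 Compound taken as 8 mg/mL DMSO stock; 13 µL added to 1.0 mL pH 7.4 buffer, mixed, left to settle 18 h at room temperature. Mixture filtered (0.2 µm), filtrate concentration read by UV plate reader. Solubility derived against a single-point standard.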

[4] = Permeability in buffer of pH 7.4 by PAMPA; type: ADME; settings: read-out: permeability
Summary of the method: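 PAMPA: 5 mg/mL DMSO stock diluted 200-fold in pH 7.4 universal buffer (25 µg/mL) and placed in donor wells. Filter membrane coated with phosphatidylcholine in dodecane (20 mg/mL); acceptor holds pH 7.4 buffer. Sandwich left 18 h at rt. Donor, acceptor and reference concentrations read by UV. Effective permeability (Pe) calculated; triplicate runs averaged. Verapamil and theophylline run as QC standards.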

MC9 [5] = assay: Inhibition of PGF2alpha production in DNP-BSA-stimulated mouse MC9 cells at 5 uM treated 15 mins before DNP-BSA challenge measured after 4 mins; type: functional
MC9 [6] = assay: Inhibition of LTB4 production in DNP-BSA-stimulated mouse MC9 cells at 5 uM treated 15 mins before DNP-BSA challenge measured after 4 mins; type: functional
Blood = assay: Inhibition of TXB2 production in calcium ionophore A-23187-stimulated Sprague-Dawley rat whole blood after 10 mins; type: functional, tissue-based
MC9 [7] = assay: Inhibition of PGF2alpha production in arachidonic acid-stimulated mouse MC9 cells at 5 uM treated 15 mins before arachidonic acid challenge measured after 4 mins; type: functional

IC50 [1] [µM]	logD [2]	solubility at 18 h [3] [µg/mL]	SMILES	further results
47			O=C(O)c1ccc(OCCCCCCn2c(=O)n(C(c3ccccc3)c3ccccc3)c(=O)c3ccccc32)cc1	
1.8	3.3	30 (≈ 45.5 µM)	COC(=O)C1CCN(c2ccc3c(=O)n(C(c4ccccc4)c4ccccc4)c(=O)n(C/C=C/COc4ccc(C(=O)O)cc4)c3c2)CC1	Papp [4]: 1 ×10⁻⁶ cm/s
1	2.4	34 (≈ 60.3 µM)	O=C(O)c1ccc(OC/C=C/Cn2c(=O)n(C(c3ccccc3)c3ccccc3)c(=O)c3ccc([N+](=O)[O-])cc32)cc1	inhibition at 5 µM (MC9 [5]): 30%; inhibition at 5 µM (MC9 [6]): 97%; IC50 (Blood): 13 µM; inhibition at 5 µM (MC9 [7]): -12%; Papp [4]: 2.6 ×10⁻⁶ cm/s
40			O=C(O)c1ccc(OC/C=C\Cn2c(=O)n(C(c3ccccc3)c3ccccc3)c(=O)c3cc(F)ccc32)cc1	
2.1	4.8		O=C(O)c1ccc(OC/C=C/Cn2c(=O)n(C(c3ccccc3)c3ccccc3)c(=O)c3ccc(Sc4ccccc4)cc32)cc1	
6			O=C(O)c1ccc(OC/C=C/Cn2c(=O)n(C(c3ccccc3)c3ccccc3)c(=O)c3cc(F)ccc32)cc1	
0.04			O=C(O)c1ccc(CCCc2c(CCNS(=O)(=O)Cc3ccc(Cl)c(Cl)c3)n(C(c3ccccc3)c3ccccc3)c3ccc(Cl)cc23)cc1 [EFIPLADIB]	
1			O=C(O)c1ccc(OC/C=C/Cn2c(=O)n(C(c3ccccc3)c3ccccc3)c(=O)c3ccc(Cl)cc32)cc1	inhibition at 5 µM (MC9 [5]): 99%; inhibition at 5 µM (MC9 [6]): 98%; IC50 (Blood): 11 µM; inhibition at 5 µM (MC9 [7]): -45%
40			O=C(O)c1ccc(OC/C=C\Cn2c(=O)n(C(c3ccccc3)c3ccccc3)c(=O)c3cc(Cl)ccc32)cc1	
2.8	3.2	40 (≈ 75.1 µM)	Cc1ccc2c(=O)n(C(c3ccccc3)c3ccccc3)c(=O)n(C/C=C/COc3ccc(C(=O)O)cc3)c2c1	Papp [4]: 2 ×10⁻⁶ cm/s
71			O=C(O)c1ccc(OCCCCCCCn2c(=O)n(C(c3ccccc3)c3ccccc3)c(=O)c3ccccc32)cc1	
3	2.8	40 (≈ 72.9 µM)	COc1ccc2c(=O)n(C(c3ccccc3)c3ccccc3)c(=O)n(C/C=C/COc3ccc(C(=O)O)cc3)c2c1	inhibition at 5 µM (MC9 [5]): 74%; inhibition at 5 µM (MC9 [6]): 99%; IC50 (Blood): 9 µM; inhibition at 5 µM (MC9 [7]): -98%; Papp [4]: 1.8 ×10⁻⁶ cm/s
40			O=C(O)CCCOc1ccc(Cn2c(=O)n(C(c3ccccc3)c3ccccc3)c(=O)c3ccccc32)cc1	
9			O=C(O)c1ccc(OC/C=C/Cn2c(=O)n(C(c3ccccc3)c3ccccc3)c(=O)c3cc(Br)ccc32)cc1	
140			O=C(O)Cc1coc(-c2ccc(Cn3c(=O)n(C(c4ccccc4)c4ccccc4)c(=O)c4ccccc43)cc2)n1	
100			O=C(O)c1cccc(OC/C=C/Cn2c(=O)n(C(c3ccccc3)c3ccccc3)c(=O)c3ccc(Cl)cc32)c1	
2.4	3.6		O=C(O)c1ccc(OC/C=C/Cn2c(=O)n(C(c3ccccc3)c3ccccc3)c(=O)c3ccc(N4CCSCC4)cc32)cc1	
60		51 (≈ 92.2 µM)	O=C(O)c1ccc(OC/C=C\Cn2c(=O)c3ccc(Cl)cc3n(C(c3ccccc3)c3ccccc3)c2=O)cc1	
25		37 (≈ 71.4 µM)	O=C(O)c1ccc(OC/C=C\Cn2c(=O)c3ccccc3n(C(c3ccccc3)c3ccccc3)c2=O)cc1	
1.1	1.4	> 100	O=C(O)c1ccc(OC/C=C/Cn2c(=O)n(C(c3ccccc3)c3ccccc3)c(=O)c3ccc(-n4cncn4)cc32)cc1	inhibition at 5 µM (MC9 [5]): 102%; inhibition at 5 µM (MC9 [6]): 100%; IC50 (Blood): 11 µM; inhibition at 5 µM (MC9 [7]): -28%; Papp [4]: 1.6 ×10⁻⁶ cm/s
5.6		42 (≈ 78.3 µM)	O=C(O)c1ccc(OC/C=C/Cn2c(=O)c3cc(F)ccc3n(C(c3ccccc3)c3ccccc3)c2=O)cc1	
30			O=C(O)c1ccc(OCCCCCn2c(=O)n(C(c3ccccc3)c3ccccc3)c(=O)c3ccccc32)cc1	
4.5		28 (≈ 50.6 µM)	O=C(O)c1ccc(OC/C=C/Cn2c(=O)c3ccc(Cl)cc3n(C(c3ccccc3)c3ccccc3)c2=O)cc1	
3			O=C(O)c1ccc(OC/C=C/Cn2c(=O)n(C(c3ccccc3)c3ccccc3)c(=O)c3ccccc32)cc1	inhibition at 5 µM (MC9 [5]): 52%; inhibition at 5 µM (MC9 [6]): 97%; IC50 (Blood): 14 µM
15	1.4	> 100	CS(=O)(=O)c1ccc2c(=O)n(C(c3ccccc3)c3ccccc3)c(=O)n(C/C=C/COc3ccc(C(=O)O)cc3)c2c1	Papp [4]: 0.3 ×10⁻⁶ cm/s

IC50 [1] [µM]	logD [2]	solubility at 18 h [3] [µg/mL]	SMILES	further results
2.2	2.5	48 (≈ 79.5 µM)	O=C(O)c1ccc(OC/C=C/Cn2c(=O)n(C(c3ccccc3)c3ccccc3)c(=O)c3ccc(N4CCOCC4)cc32)cc1	Papp [4]: 1 ×10⁻⁶ cm/s
9	1.7	> 100	Nc1ccc2c(=O)n(C(c3ccccc3)c3ccccc3)c(=O)n(C/C=C/COc3ccc(C(=O)O)cc3)c2c1	Papp [4]: 0.4 ×10⁻⁶ cm/s
10			O=C(O)c1ccc(OCCn2c(=O)c3ccccc3n(C(c3ccccc3)c3ccccc3)c2=O)cc1	
1.4	2.9		O=C(O)c1ccc(OC/C=C/Cn2c(=O)n(C(c3ccccc3)c3ccccc3)c(=O)c3ccc(F)cc32)cc1	inhibition at 5 µM (MC9 [5]): 83%; inhibition at 5 µM (MC9 [6]): 99%; IC50 (Blood): 6 µM; inhibition at 5 µM (MC9 [7]): -27%
30			O=C(O)c1ccc(OC/C=C\Cn2c(=O)n(C(c3ccccc3)c3ccccc3)c(=O)c3ccc(Cl)cc32)cc1	
3	6.1		Cc1c(CCOc2ccc(C(=O)O)cc2)c2cc(Cl)ccc2n1C(c1ccccc1)c1ccccc1	inhibition at 5 µM (MC9 [5]): 81%; inhibition at 5 µM (MC9 [6]): 96%; inhibition at 5 µM (MC9 [7]): -8%
44			O=C(O)c1ccc(OC/C=C\Cn2c(=O)n(C(c3ccccc3)c3ccccc3)c(=O)c3ccccc32)cc1	
1.6	4.8	15 (≈ 24.6 µM)	O=C(O)c1ccc(OC/C=C/Cn2c(=O)n(C(c3ccccc3)c3ccccc3)c(=O)c3ccc(Oc4ccccc4)cc32)cc1	
10			O=C(O)c1ccc(OC/C=C/Cn2c(=O)n(C(c3ccccc3)c3ccccc3)c(=O)c3cc(Cl)ccc32)cc1	
120			O=C(O)C1CC1Cn1c(=O)c2cc(Br)ccc2n(C(c2ccccc2)c2ccccc2)c1=O (stereo unspecified)	
260			O=C(O)Cc1ccc(Cn2c(=O)n(C(c3ccccc3)c3ccccc3)c(=O)c3ccccc32)cc1	
2	3.2	26 (≈ 46 µM)	CSc1ccc2c(=O)n(C(c3ccccc3)c3ccccc3)c(=O)n(C/C=C/COc3ccc(C(=O)O)cc3)c2c1	Papp [4]: 4.5 ×10⁻⁶ cm/s
2.5			O=C(O)c1ccc(OCCCCn2c(=O)n(C(c3ccccc3)c3ccccc3)c(=O)c3ccc(Cl)cc32)cc1	
4	3.3		O=C(O)c1ccc(OCCn2c(=O)c3ccc(Cl)cc3n(C(c3ccccc3)c3ccccc3)c2=O)cc1	inhibition at 5 µM (MC9 [5]): 61%; inhibition at 5 µM (MC9 [6]): 93%; inhibition at 5 µM (MC9 [7]): 0%
0.014			Cc1cccc(C)c1CS(=O)(=O)NCCc1c(CCCc2ccc(C(=O)O)cc2)c2cc(Cl)ccc2n1C(c1ccccc1)c1ccccc1	
12			O=C(O)Cc1ccc(Cn2c(=O)c3cc(Br)ccc3n(C(c3ccccc3)c3ccccc3)c2=O)cc1	
10			O=C(O)c1ccc(OCCn2c(=O)n(C(c3ccccc3)c3ccccc3)c(=O)c3ccc(Cl)cc32)cc1	
90			O=C(O)c1ccc(Cn2c(=O)c3cc(Cl)ccc3n(C(c3ccccc3)c3ccccc3)c2=O)cc1	
50			O=C(O)c1ccc(OCCCn2c(=O)n(C(c3ccccc3)c3ccccc3)c(=O)c3ccccc32)cc1	
30			O=C(O)c1ccc(OC/C=C\Cn2c(=O)n(C(c3ccccc3)c3ccccc3)c(=O)c3cc(Br)ccc32)cc1	
80			O=C(O)c1ccc(Cn2c(=O)c3ccc(Cl)cc3n(C(c3ccccc3)c3ccccc3)c2=O)cc1	
> 100			O=C(O)c1ccc(OCCn2c(=O)c3ccccc3n(Cc3ccccc3)c2=O)cc1	
2		51 (≈ 98.3 µM)	O=C(O)c1ccc(OC/C=C/Cn2c(=O)c3ccccc3n(C(c3ccccc3)c3ccccc3)c2=O)cc1	inhibition at 5 µM (MC9 [5]): 61%; inhibition at 5 µM (MC9 [6]): 98%; IC50 (Blood): 12 µM; inhibition at 5 µM (MC9 [7]): -15%
360			O=C(O)COc1ccc(Cn2c(=O)n(C(c3ccccc3)c3ccccc3)c(=O)c3ccccc32)cc1	

Source: ChEMBL document CHEMBL1153032, “Benzhydrylquinazolinediones: novel cytosolic phospholipase A2alpha inhibitors with improved physicochemical properties” (Bioorg Med Chem, 2009)
